Data: the RNAGym collection of RNA variant scans (doi:10.1126/science.aae0568)
Variants at the floor of the assay were thinned out.

B1: tRNA (parent)
chain: GUUCCGUUGGCGUAAUGGUAACGCGUCUCCCUCCUAAGGAGAAGACUGCGGGUUCGAGUCCCGUACGGAACG

Variants of: B1
Test: yeast fitness relative to wild type (ratio to wild type); higher = fitter; tRNA-Arg(CCU), competitive growth, 37 C, YPD
Outline: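 Variants of the tRNA-Arg(CCU) gene were chemically synthesised with a 3% per-site mutation rate across 69 sites and placed at the native genomic locus in Saccharomyces cerevisiae. Six parallel replicates of the pooled strains were competed in YPD at 37°C for 24 hours, and gene amplicons from the start and end populations were read by 100-nucleotide paired-end sequencing. Darwinian fitness relative to wild type was derived from changes in genotype frequencies. Genotypes required ≥ 100 starting reads, and estimates < 0.5 were set to 0.5.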

Variant	yeast fitness
GUUCCGUUGGCGUAAUGGUAGCGCGUCUCCCUCCUAAGAAGAAGACUGCGGGUUCGAGUCCCAUACGGAGCG [A21G G39A G63A A70G]	0.619
GUUCCGUUGGCGUAAUGGUAGCGCGUCUCCCUCCUAAGCAGAAGACUGCGGGUUCGAGUCCCGUACGGAACG [A21G G39C]	0.732
GUUCCGUUGGCGUAAUGGUAGCGCGUCUCCCUCCUAAGCAGCAGACUGCGGGUUCGAGUCCCGUACGGAACG [A21G G39C A42C]	0.563
GUUCCGUUGGCGUAAUGGUAGCGCGUCUCCCUCCUAAGCAGAAGAAUGCGGGUUCGAGUCCCGUACGGAACG [A21G G39C C46A]	0.881
GUUCCGUUGGCGUAAUGGUAGCGCGUCUCCCUCCUAAGCAGAAGACUGCGGGUUCGAGUCCUGUACGGAACG [A21G G39C C62U]	≤ 0.5
GUUCCGUUGGCGUAAUGGUAGCGCGUCUCCCUCCUAAGUAGAAGACUGCGGGUUCGAGUCCUGUACGGAACG [A21G G39U C62U]	0.527
GUUCCGUUGGCGUAAUGGUAGCGCGUCUCCCUCCUAAGGAACAGACUGCGGGUUCGCGUCCCGUACGGGACG [A21G G41A A42C A57C A69G]	0.686
GUUCCGUUGGCGUAAUGGUAGCGCGUCUCCCUCCUAAGGACAAGACUGCGGGUUCGAGUCCCGUACGGAACG [A21G G41C]	0.997
GUUCCGUUGGCGUAAUGGUAGCGCGUCUCCCUCCUAAGGACAAGUCUGCGGGUUCGAGUCCCGUACGGAACG [A21G G41C A45U]	0.546
GUUCCGUUGGCGUAAUGGUAGCGCGUCUCCCUCCUAAGGACAAGACUGCGGGUUCGAGUCCCGUACGGUACG [A21G G41C A69U]	0.682
GUUCCGUUGGCGUAAUGGUAGCGCGUCUCCCUCCUAAGGAGAAAUCUGCGGGUUCGAGUCCCGUACGGAACG [A21G G44A A45U]	0.914
GUUCCGUUGGCGUAAUGGUAGCGCGUCUCCCUCCUAAGGAGAAGACUCCGGGUUCGGGUCCCAUACGGAACG [A21G G48C A57G G63A]	≤ 0.5
GUUCCGUUGGCGUAAUGGUAGCGCGUCUCCCUCCUAAGGAGAAGACUCCGGGUUCGAGUCGAGUAUGGAACG [A21G G48C C61G C62A C66U]	≤ 0.5
GUUCCGUUGGCGUAAUGGUAGCGCGUCUCCCUCCUAAGGAGAAGACUGCAGGUUUGAGUCCCGUACGGAACG [A21G G50A C55U]	0.533
GUUCCGUUGGCGUAAUGGUAGCGCGUCUCCCUCCUAAGGAGAAGACUGCGAGUUCGAGUCCCGUACGGAACG [A21G G51A]	0.836
GUUCCGUUGGCGUAAUGGUAGCGCGUCUCCCUCCUAAGGAGAAGACUGCGCGUUCGAGUCCCGUACGGAACG [A21G G51C]	0.647
GUUCCGUUGGCGUAAUGGUAGCGCGUCUCCCUCCUAAGGAGAAGACUGCGUGUUCGAAUCCCGUACGGAACG [A21G G51U G58A]	0.777
GUUCCGUUGGCGUAAUGGUAGCGCGUCUCCCUCCUAAGGAGAAGACUGCGGAUUCGGGUCCCGUAGGGAACG [A21G G52A A57G C66G]	≤ 0.5
GUUCCGUUGGCGUAAUGGUAGCGCGUCUCCCUCCUAAGGAGAAGACUGCGGAUUCGUGUCCCGUACCGAACG [A21G G52A A57U G67C]	≤ 0.5

Variant	yeast fitness
GUUCCGUUGGCGUAAUGGUAGCGCGUCUCCCUCCUAAGGAGAAGACUGCGGCUUCGAGUCCCGUACGGAACG [A21G G52C]	0.639
GUUCCGUUGGCGUAAUGGUAGCGCGUCUCCCUCCUAAGGAGAAGACUGCGGGUUCAAGUCCCGUGUGGAACG [A21G G56A A65G C66U]	0.638
GUUCCGUUGGCGUAAUGGUAGCGCGUCUCCCUCCUAAGGAGAAGACUGCGGGUUCUACUCCCGUACGGUACG [A21G G56U G58C A69U]	≤ 0.5
GUUCCGUUGGCGUAAUGGUAGCGCGUCUCCCUCCUAAGGAGAAGACUGCGGGUUCGAAUCCCGUACGGAACG [A21G G58A]	1.01
GUUCCGUUGGCGUAAUGGUAGCGCGUCUCCCUCCUAAGGAGAAGACUGCGGGUUCGACUCCCGUUCGGAACG [A21G G58C A65U]	1.18
GUUCCGUUGGCGUAAUGGUAGCGCGUCUCCCUCCUAAGGAGAAGACUGCGGGUUCGAGUCCCAUACGGAACG [A21G G63A]	0.863
GUUCCGUUGGCGUAAUGGUAGCGCGUCUCCCUCCUAAGGAGAAGACUGCGGGUUCGAGUCCCCUACGGAACG [A21G G63C]	0.73
GUUCCGUUGGCGUAAUGGUAGCGCGUCUCCCUCCUAAGGAGAAGACUGCGGGUUCGAGUCCCGUACUGAACG [A21G G67U]	0.87
GUUCCGUUGGCGUAAUGGUAGCGCGUCUCCCUCCUAAGGAGAAGACUGCGGGUUCGAGUCCCGUACGAAACG [A21G G68A]	1.01
GUUCCGUUGGCGUAAUGGUAGCGCGACUCCCUCCUAAGGAGAAGACUGCGGGUUCGAGUCCCGUCCGGAACG [A21G U26A A65C]	0.527
GUUCCGUUGGCGUAAUGGUAGCGCGCGUCCCUCCUAAGGAGAAGACUCCGGGUUCGAGUCCCGUACGGAACG [A21G U26C C27G G48C]	≤ 0.5
GUUCCGUUGGCGUAAUGGUAGCGCGCCUUCCUCCUAAGGAGAAGACUGCGGGUUCCAGUCCCGUACGGUACG [A21G U26C C29U G56C A69U]	≤ 0.5
GUUCCGUUGGCGUAAUGGUAGCGCGGCUCCCUCCUAAGGAGAAGACUGCGCGUUCGAGUCCCGUACGGAACG [A21G U26G G51C]	≤ 0.5
GUUCCGUUGGCGUAAUGGUAGCGCGUCACCCUCCUAAGGAGAAGACUGCGGGUUCGAGUCCCGUACGGAACG [A21G U28A]	0.81
GUUCCGUUGGCGUAAUGGUAGCGCGUCACUCUCCUAAGGAGAAGACUGCGGGUUCGAGUCCCGUACGGAACG [A21G U28A C30U]	≤ 0.5
GUUCCGUUGGCGUAAUGGUAGCGCGUCACUCUCCUAAGGAGAAGACUGCGGGUUCGAGUCCAGUACGGAACG [A21G U28A C30U C62A]	0.744
GUUCCGUUGGCGUAAUGGUAGCGCGUCCCCCUCCUAAGGAGAAGACUGCGGGUUCGAGUCCCGUACGGAACG [A21G U28C]	0.991
GUUCCGUUGGCGUAAUGGUAGCGCGUCCCCCUCCUAAGGAGAAGACUGCGGGUUCGAGUCCCGUGCGGAACG [A21G U28C A65G]	0.779
GUUCCGUUGGCGUAAUGGUAGCGCGUCUCCCCCCUAAGGAGAAGACUGCGGGUUCGAGUCCCGUACGGAACG [A21G U32C]	1.03
